Assay outcomes (PubChem BioAssay)
PREPL inh: inhibits the human prolyl oligopeptidase-like enzyme | recombinant PREPL, fluorescence polarization activity-based probe | inhibition, % at 5.96 µM | 320,000 tested, 0.68% active;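 note: 0% = enzyme with DMSO and 100% = wells lacking enzyme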
Target sequence (Q4J6C6 whole entry, looked up): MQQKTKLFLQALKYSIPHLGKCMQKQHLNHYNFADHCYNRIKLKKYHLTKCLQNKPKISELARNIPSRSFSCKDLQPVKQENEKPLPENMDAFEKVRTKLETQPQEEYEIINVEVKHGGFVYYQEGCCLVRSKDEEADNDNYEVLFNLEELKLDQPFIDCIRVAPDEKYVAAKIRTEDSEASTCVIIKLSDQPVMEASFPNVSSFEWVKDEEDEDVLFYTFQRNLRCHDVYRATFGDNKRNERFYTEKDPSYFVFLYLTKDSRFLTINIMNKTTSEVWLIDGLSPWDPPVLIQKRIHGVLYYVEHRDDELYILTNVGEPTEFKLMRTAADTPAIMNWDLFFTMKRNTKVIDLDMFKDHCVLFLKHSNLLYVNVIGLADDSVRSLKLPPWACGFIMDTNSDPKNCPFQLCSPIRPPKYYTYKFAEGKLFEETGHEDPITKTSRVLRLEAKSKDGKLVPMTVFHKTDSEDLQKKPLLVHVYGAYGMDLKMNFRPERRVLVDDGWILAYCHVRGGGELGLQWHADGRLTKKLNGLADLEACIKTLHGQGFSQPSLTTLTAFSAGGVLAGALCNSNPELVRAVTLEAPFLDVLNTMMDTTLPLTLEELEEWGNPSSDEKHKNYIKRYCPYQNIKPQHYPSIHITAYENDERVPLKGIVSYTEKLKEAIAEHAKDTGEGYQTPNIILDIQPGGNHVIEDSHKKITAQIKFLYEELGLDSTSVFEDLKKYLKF
MEKK2 mut-MEK5: signal of MEK5 binding to mutant human MEKK2 PB1 domain | AID 1530 | bead flow cytometry, Alexa488-MEK5 binding to MEKK2 mutant | 290,000 tested, 0.35% active | percent response, % at 10 µM; in the data active = percent response above about 24%, passing the limit was not always enough
MEKK2wt PB1 HTS: raises or lowers MEK5 binding to wildtype human MEKK2 PB1 domain | binding response (% of control), % at 10 µM | bead flow cytometry, Alexa488-MEK5 binding to MEKK2 WT; actives lie on both sides | 290,000 tested, 1.1% active | AID 1531; in the data active = binding response below about 67% or above about 130%
Apaf-1 inh: blocks human Apaf-1 apoptosome activity; 330,000 tested, 0.71% active; inhibition, % at 20 µM; reconstituted apoptosome caspase-3 activity, DEVD-Rh110 fluorescence; O14727; active = inhibition of at least 40% at 20 µM;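 note: plate controls were DMSO wells for no effect and DEVD-CHO caspase inhibitor wells for full effect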
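Material: reconstituted apoptosome with Apaf-1, cytochrome c, caspase-9, procaspase-3, dATP / Buffer or medium: pH 7.5 Hepes buffer with CHAPS, BSA, DTT / Also added: cytochrome c with DEVD-Rh110 / Schedule: compound with Apaf-1, dATP, procaspase-3 30 min, then 50 min reaction, room temperature / Technique: rhodamine 110 fluorescence at Ex 480/Em 540 nm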
UBC13 inh: blocks human UBC13 polyubiquitin chain formation; TR-FRET; 330,000 tested, 0.47% active; P61088; inhibition, % at 20 µM; AID 485273; in the data active = inhibition above about 45%, passing the limit was not always enough
MEKK3 PB1 HTS: raises or lowers MEK5 binding to the human MEKK3 PB1 domain; Q99759; bead-based flow cytometry, Alexa488-MEK5 binding to MEKK3; actives lie on both sides; 0 = blocked by unlabeled MEK5, 100 = vehicle; binding response (% of control), % at 10 µM; 290,000 tested, 1.4% active;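 active = binding response more than 3 SD above or below the average of its plate-row segment, actives on both sides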;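 note: Alexa488 bead fluorescence after subtracting the streptavidin-only scavenger bead signal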
PREPL inh cf: confirmation of human PREPL enzyme inhibitors; inhibition, % at 5.96 µM; AID 2803; recombinant PREPL, fluorescence polarization activity probe; 2,000 tested, 67% active; shares compounds with PREPL inh;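 note: 0% = protein with DMSO and 100% = wells lacking protein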
* marks the source's active call; other numbers are inactive results. Hits are enriched below; roughly 3.1% of the tested compounds scored in any of these assays. Cut-off read from the data, not from the text of the source, unless noted: active = inhibition above about 43%; inactive = the rest.

What do the screens show for `Nc1ccc2ncccc2c1N`?
PREPL inh: 47.5*; PREPL inh cf: 46.0*

Results for CCCCc1cn([C@@H](CCCCN)C(=O)N2CCNCC2)nn1 ?
PREPL inh: -4.6; MEKK2 mut-MEK5: 8.0; MEKK2wt PB1 HTS: 104.0; Apaf-1 inh: 5.0; UBC13 inh: -10.9; MEKK3 PB1 HTS: 99.0

How did C#CCOCCOCCOCCNc1nc(N2CCN(C(=O)[C@H]([C@@H](C)CC)n3cc(CCCN=C(N)N)nn3)CC2)nc(N2CCN(C(=O)[C@H](C)n3cc(CCCN=C(N)N)nn3)CC2)n1 do in these assays?
PREPL inh: 29.1; MEKK2 mut-MEK5: 4.0; MEKK2wt PB1 HTS: 124.0; Apaf-1 inh: 8.1; UBC13 inh: 9.2; MEKK3 PB1 HTS: 104.0

What do the screens show for `COc1ccc(-n2c(CN3CCN(Cc4ccccc4)CC3)nc3ccc([N+](=O)[O-])cc3c2=O)c(OC)c1`?
PREPL inh: 50.7*; MEKK2 mut-MEK5: -2.0; MEKK2wt PB1 HTS: 102.0; Apaf-1 inh: -3.6; UBC13 inh: 6.6; MEKK3 PB1 HTS: 100.0; PREPL inh cf: 38.0

What do the screens show for `O=C(C1CC(=O)N(c2ccc3c(c2)OCCO3)C1)N1CCN(c2ccccc2O)CC1` (centres undefined)?
PREPL inh: 45.2*; MEKK2 mut-MEK5: 5.0; MEKK2wt PB1 HTS: 105.0; Apaf-1 inh: -13.1; UBC13 inh: -1.4; MEKK3 PB1 HTS: 103.0; PREPL inh cf: 41.0

What do the screens show for `O=C(CSc1ccc2nnc(-c3cccnc3)n2n1)Nc1ccccc1C(F)(F)F`?
PREPL inh: -0.5; MEKK2 mut-MEK5: 4.0; MEKK2wt PB1 HTS: 103.0; Apaf-1 inh: 1.3; UBC13 inh: 5.1; MEKK3 PB1 HTS: 99.0

How did Cc1ccc(C(=O)Oc2coc(CSc3nnc(NC(=O)c4cccs4)s3)cc2=O)cc1 do in these assays?
PREPL inh: 76.0*; MEKK2 mut-MEK5: -1.0; MEKK2wt PB1 HTS: 88.0; Apaf-1 inh: 4.8; UBC13 inh: -2.7; MEKK3 PB1 HTS: 88.0; PREPL inh cf: 85.4*

How did CCn1c(=O)c(C(=O)Nc2ccc(C)cc2C)c(O)c2ccccc21 do in these assays?
PREPL inh: 46.9*; MEKK2 mut-MEK5: 5.0; MEKK2wt PB1 HTS: 108.0; Apaf-1 inh: 11.1; UBC13 inh: 14.7; MEKK3 PB1 HTS: 104.0; PREPL inh cf: 5.7

Results for Cc1cc(/C=N/NC(N)=S)c(C)n1-c1ccc(Br)cc1 ?
PREPL inh: 53.5*; MEKK2 mut-MEK5: 0.0; MEKK2wt PB1 HTS: 97.0; Apaf-1 inh: 1.9; UBC13 inh: -4.7; MEKK3 PB1 HTS: 100.0; PREPL inh cf: 45.3*

How did COc1ccc(S(=O)(=O)N2CCOCC2)cc1NC(=O)CCc1c[nH]c2ccccc12 do in these assays?
PREPL inh: 8.7; MEKK2 mut-MEK5: -1.0; MEKK2wt PB1 HTS: 99.0; Apaf-1 inh: -2.1; UBC13 inh: -0.1; MEKK3 PB1 HTS: 101.0

What do the screens show for `COc1ccc2[nH]c3c(N4CCC(O)(c5cccc(C(F)(F)F)c5)CC4)ncnc3c2c1`?
PREPL inh: 49.7*; MEKK2 mut-MEK5: 14.0; MEKK2wt PB1 HTS: 126.0; Apaf-1 inh: 22.2; UBC13 inh: 6.8; MEKK3 PB1 HTS: 108.0; PREPL inh cf: 45.1*

Results for C#CCOCCOCCOCCNc1nc(N2CCOCC2)nc(N2CCN(C(=O)[C@H](CCCCN)n3cc([C@@H](N)CC(C)C)nn3)CC2)n1 ?
PREPL inh: 2.2; MEKK2 mut-MEK5: 12.0; MEKK2wt PB1 HTS: 118.0; Apaf-1 inh: -0.6; UBC13 inh: 6.3; MEKK3 PB1 HTS: 107.0

Results for Cc1c(Cl)sn(-c2ccc(Cl)cc2)c1=O ?
MEKK2 mut-MEK5: 0.0; MEKK2wt PB1 HTS: 101.0; Apaf-1 inh: 11.6; UBC13 inh: -12.5; MEKK3 PB1 HTS: 102.0

How did CCN(CC(=O)Nc1c(F)cccc1F)C(=O)c1ccc(C#N)cc1 do in these assays?
PREPL inh: 8.2; MEKK2 mut-MEK5: -4.0; MEKK2wt PB1 HTS: 93.0; Apaf-1 inh: 3.1; UBC13 inh: -5.3; MEKK3 PB1 HTS: 94.0

Results for C/C(=N\OCC(=O)OCC(=O)NC(=O)c1ccc(OC(F)F)cc1)c1ccc2c(c1)OCO2 ?
PREPL inh: 15.9; Apaf-1 inh: 2.9; UBC13 inh: 1.5

How did Cc1ccc(C)c(C(=O)OCC(=O)Nc2cccc(S(=O)(=O)NC3=NCCCCC3)c2)c1 do in these assays?
PREPL inh: 46.4*; MEKK2 mut-MEK5: -2.0; MEKK2wt PB1 HTS: 99.0; Apaf-1 inh: -18.3; UBC13 inh: 15.8; MEKK3 PB1 HTS: 105.0; PREPL inh cf: 32.9

What do the screens show for `COc1cccc(-n2cc(CNC(=O)C3CCC(=O)N(C4CC4)C3)cn2)c1` (centres undefined)?
PREPL inh: -2.3; MEKK2 mut-MEK5: -3.0; MEKK2wt PB1 HTS: 94.0; Apaf-1 inh: -1.8; UBC13 inh: 4.9; MEKK3 PB1 HTS: 98.0

Results for O=C(C1=C[C@@H](c2ccc(C(F)(F)F)cc2)C[C@@H](OCc2ccc(CO)cc2)O1)N1CCOCC1 ?
PREPL inh: 55.2*; MEKK2 mut-MEK5: 8.0; MEKK2wt PB1 HTS: 111.0; Apaf-1 inh: 10.0; UBC13 inh: 10.3; MEKK3 PB1 HTS: 106.0; PREPL inh cf: 48.4*

Results for Nc1nc(SCC(=O)c2ccc(Br)s2)n[nH]1 ?
PREPL inh: 51.5*; MEKK2 mut-MEK5: -1.0; MEKK2wt PB1 HTS: 99.0; Apaf-1 inh: -4.0; UBC13 inh: -11.4; MEKK3 PB1 HTS: 105.0; PREPL inh cf: 29.1

How did COc1cc2nc(SCc3ccc(Cl)cc3Cl)n(Cc3cccs3)c(=N)c2cc1OC do in these assays?
PREPL inh: 18.5; MEKK2 mut-MEK5: -5.0; MEKK2wt PB1 HTS: 90.0; Apaf-1 inh: 13.0; UBC13 inh: 2.8; MEKK3 PB1 HTS: 90.0

What do the screens show for `C=CCn1c(N)c(-c2nc3ccccc3n2C)sc1=S`?
PREPL inh: 43.6*; MEKK2 mut-MEK5: 0.0; MEKK2wt PB1 HTS: 95.0; Apaf-1 inh: -6.5; UBC13 inh: 19.4; MEKK3 PB1 HTS: 94.0; PREPL inh cf: 36.5

What do the screens show for `COc1ccc(-c2cn3c(C)c(C(=O)N4CCc5ccccc5C4)sc3n2)cc1`?
PREPL inh: 50.4*; MEKK2 mut-MEK5: 1.0; MEKK2wt PB1 HTS: 95.0; Apaf-1 inh: 12.8; UBC13 inh: 13.1; MEKK3 PB1 HTS: 98.0; PREPL inh cf: 40.2

Results for CCCc1ccc(OCc2ccc(C(=O)N3CCSCC3)o2)cc1 ?
PREPL inh: 1.7; MEKK2 mut-MEK5: 0.0; MEKK2wt PB1 HTS: 105.0; Apaf-1 inh: 16.1; UBC13 inh: 3.1; MEKK3 PB1 HTS: 103.0

Results for COc1ccc2cc(-c3cc(C(=O)OCC(=O)NC4CCS(=O)(=O)C4)c4ccccc4n3)ccc2c1 (centres undefined) ?
PREPL inh: 46.3*; MEKK2 mut-MEK5: -2.0; MEKK2wt PB1 HTS: 93.0; MEKK3 PB1 HTS: 96.0; PREPL inh cf: 37.4

Results for COc1ccccc1OCCNC(=O)C(CCSC)NS(=O)(=O)c1ccccc1F (centres undefined) ?
PREPL inh: -17.2; Apaf-1 inh: 22.8; UBC13 inh: 12.3

Results for COc1cc(/C=N/n2c(C)n[nH]c2=S)ccc1OCc1ccc(F)cc1 ?
PREPL inh: 49.5*; MEKK2 mut-MEK5: -1.0; MEKK2wt PB1 HTS: 95.0; Apaf-1 inh: 17.1; UBC13 inh: -2.0; MEKK3 PB1 HTS: 104.0; PREPL inh cf: 42.2
